OXTR potentiator: human OXTR potentiation | CHO-OTR cells, Fluo-8 calcium fluorescence, potentiator mode; 0% = oxytocin EC15, 100% = EC100 | activation, % at 3 µM | P30559 | hit rate 0.061% among 320,000 | AID 2445;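 active = activation above that plate's cutoff, the mean activation of tested compounds plus 3 SD, cut at about 6.6% in these data, passing the limit was not always enough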
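Assay system: CHO cell line stably expressing human OTR | Also added: Oxytocin at about EC15, sub-maximal agonist stimulus | Times: Compound 6 min at room temperature before oxytocin, 100 s read | Measured by: Fluo-8 intracellular calcium fluorescence, ex 470-495, em 515-575 nm | Controls: EC15 oxytocin alone as 0%, 75 nM oxytocin as 100%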
OX1R antag-1: human HCRTR1 antagonism | O43613 | CHO/OX1R cells, Fluo-8 calcium fluorescence, orexin A | inhibition, % at 5 µM | hit rate 0.43% among 330,000 | AID 434989;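 active = inhibition above its plate's threshold, mean inhibition of all tested compounds on the plate plus 3 SD, cut at about 37% in these data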
Target sequence (O43613 whole entry, looked up): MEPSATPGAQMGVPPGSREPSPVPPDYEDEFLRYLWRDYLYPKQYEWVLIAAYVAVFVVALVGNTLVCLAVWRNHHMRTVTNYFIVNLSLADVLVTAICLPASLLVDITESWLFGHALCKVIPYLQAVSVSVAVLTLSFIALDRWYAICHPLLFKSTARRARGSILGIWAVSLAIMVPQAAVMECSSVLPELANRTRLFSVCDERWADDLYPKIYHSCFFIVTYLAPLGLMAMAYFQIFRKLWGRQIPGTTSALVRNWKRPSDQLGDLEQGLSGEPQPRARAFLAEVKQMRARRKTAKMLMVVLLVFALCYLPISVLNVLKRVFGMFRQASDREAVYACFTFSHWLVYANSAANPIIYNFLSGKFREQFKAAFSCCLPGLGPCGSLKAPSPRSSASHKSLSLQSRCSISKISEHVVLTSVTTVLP
OX1R antag-2: antagonists of human orexin 1 receptor (OX1R) | hit rate 1.8% among 330,000 | inhibition, % at 6.6 µM | OX1R-expressing cells, FRET antagonist read-out | O43613; in the data active = inhibition mostly above about 38%, no sharp cut-off; inactive = mostly below about 40%
CHO parental Ca: counter-screen for OX1R antagonists: effect in parental CHO cells. parental CHO-K1, ATP-induced calcium, Fluo-8 fluorescence. inhibition, % at 5.6 µM. hit rate 0.63% among 330,000. AID 463079;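 active = inhibition above that plate's mean sample inhibition plus 3 SD, cut at about 26% in these data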
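Test system: untransfected parental CHO cell line. Compound: one dose, 5.6 µM nominal. Detection: intracellular calcium via Fluo-8 no-wash fluorescent dye. Measure: % inhibition. Benchmarks: ATP-challenged DMSO wells low, unchallenged DMSO wells high.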
V1aR counter: V1a receptor agonism, counter-screen for OXTR agonists; activation, % at 3 µM; hit rate 0.25% among 320,000; CHO-V1R cells, Fluo-8 calcium fluorescence, agonist mode; 0% DMSO, 100% 3 nM vasopressin;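 active = activation above the mean activation of all tested compounds plus 3 SD, per screening run, cut at about 20% in these data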;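 also: signal is peak over basal fluorescence ratio across a 100 second FLIPR read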
OXTR agonist: human OXTR agonism | AID 2435 | activation, % at 3 µM | hit rate 0.32% among 320,000 | CHO-OTR cells, Fluo-8 calcium fluorescence; normalized: DMSO 0%, oxytocin 100% | P30559;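 active = activation above the mean of all tested compounds plus 3 SD, cutoff set per screening run, cut at about 20% in these data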;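 also: peak over basal fluorescence ratio from a 100 s FLIPR kinetic read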
Hits are given with their value; 0 = inactive; - = no result given. This is a sample that favours compounds with a hit; in the whole collection about 2.7% have one here.

SMILES	OXTR potentiator	OX1R antag-1	OX1R antag-2	CHO parental Ca	V1aR counter	OXTR agonist
CC(NC(=O)c1cc([N+](=O)[O-])cc([N+](=O)[O-])c1)c1ccc(-n2ccnc2)cc1 (centres undefined)	0	0	64	0	0	0
CC1CCCN(C(=O)COC(=O)c2ccc3[nH]c4c(c3c2)CCCC4)C1 (centres undefined)	0	0	0	0	0	0
O=C(NCC1COc2ccccc2O1)C1CCCN(S(=O)(=O)c2cccc3cccnc23)C1 (centres undefined)	0	0	55.8	0	0	0
CCCn1c(=N)c(C(=O)NC2CCCC2)cc2c(=O)n3cccc(C)c3nc21	0	0	81	0	0	0
CCOc1ccc(N/C(N)=N/c2nc(C)cc(C)n2)cc1	0	57.6	0	49.1	0	0
O=C(NNC(=O)C1CC1)c1cc2cc3ccccc3nc2s1	0	0	54.4	0	0	0
NC(=O)c1ccc(SCC(=O)OCC(=O)N2CCN(C(=O)c3ccco3)CC2)c([N+](=O)[O-])c1	0	0	58	0	0	0
CCc1ccc(NC(=S)NC2CC3CCCC(C2)N3Cc2ccccc2)cc1 (centres undefined)	0	0	0	0	0	0
O=C(NNc1nc2ccccc2s1)c1ccccc1F	0	0	0	0	0	0
Cc1cc(F)ccc1S(=O)(=O)Nc1ccccc1C(=O)Nc1ccccc1-c1nc2ccccc2[nH]1	0	0	0	30	0	0
O=C(CSc1ccc2ccccc2n1)NCc1ccc2c(c1)OCO2	0	0	54	0	0	0
O=C(CSc1nc(-c2cccs2)cc(C(F)(F)F)n1)NCc1ccco1	0	0	0	0	0	0
CCN1/C(=C/C=C/c2oc3ccc(-c4ccccc4)cc3[n+]2CC)Oc2ccc(-c3ccccc3)cc21	0	105	0	101	761	662
C[C@@H]1CN([C@@H](C)CO)C(=O)c2cccc(NC(=O)Nc3ccccc3)c2O[C@H]1CN(C)C(=O)Nc1cccc2ccccc12	0	0	0	0	0	0
Cn1ncc2c(Nc3ccc(Cl)c(Cl)c3)ncnc21	0	0	65	0	0	0
CCc1ccc(Nc2n[n+](-c3ccccc3)c(-c3c(Cl)cccc3Cl)s2)cc1	0	103	0	93	64	48
COc1ccc(C)cc1N/C(N)=N/c1nc(C)cc(C)n1	0	0	0	0	0	0
CC(=O)NC(Cc1c[nH]c2ccccc12)C(=O)OCC(=O)Nc1ccc2c(c1)OCO2 (centres undefined)	0	0	0	0	0	0
Cc1cccc(C)c1NC(=O)CN(C)C(=O)c1cccc(NS(=O)(=O)c2ccccc2)c1	0	0	0	0	0	0
Cc1ccc2nc3c(cc(C(N)=S)c(=N)n3CCCOC(C)C)c(=O)n2c1	0	0	47.0	0	0	0
Cc1ccc(C(=O)NCCOc2ccc(Cl)cc2)cc1	0	0	0	0	0	0
COC(=O)c1ccc(CNC(=O)COC(=O)c2ccccc2-c2ccccc2)cc1	0	0	0	0	0	0
Cc1ccccc1NC(=S)N(Cc1cccnc1)Cc1ccccc1Cl	0	0	0	0	0	0
COc1ccccc1OC(C)C(=O)N1CCN(Cc2ccc3c(c2)OCO3)CC1 (centres undefined)	0	0	0	0	0	0
O=C(NNC(=S)NCc1ccccc1)c1ccc(Br)o1	0	0	0	0	0	0
SMILES	OXTR potentiator	OX1R antag-1	OX1R antag-2	CHO parental Ca	V1aR counter	OXTR agonist
CCN(CC)c1ccc(C(=O)O)cc1	0	0	0	0	0	0
O=C(Nc1cccc(S(=O)(=O)N2CCCCC2)c1)C1CCCN1S(=O)(=O)c1ccccc1F (centres undefined)	0	0	28	0	0	0
O=C(Nc1ccc(Cc2ccncc2)cc1)c1ccc(Cl)c([N+](=O)[O-])c1	0	76.8	128.0	82.9	0	0
CCOC(=O)COc1ccc2c3c(c(=O)oc2c1)CCCC3	0	0	0	0	0	0
Cc1cc(C(C)(C)C)oc1C(=O)N(CC(=O)NC1CCCC1)Cc1ccccc1Cl	0	105.4	88.5	0	0	0
O=C1NC(=O)C(Cc2cccc(Oc3ccccc3)c2)S1 (centres undefined)	0	0	44.0	0	0	0
COCCNC(=O)c1ccc2c3n(nc2c1)-c1ccc(C)cc1CO3	0	0	64	0	0	0
c1csc(CCNc2ncnc3sc4c(c23)CCC4)c1	0	0	58.7	58.2	0	0
CCOC(=O)c1sc(NC(=O)c2ccc(S(=O)(=O)N(C)C)cc2)cc1C	0	0	57.7	0	0	0
CN(C)c1ccc(C(CNC(=O)Cc2cccc3ccccc23)N(C)C)cc1 (centres undefined)	0	0	0	0	0	0
Cc1cc(NC(=O)c2ccc(N3CCCC3)c([N+](=O)[O-])c2)no1	0	0	0	0	0	0
CCOC(=O)C1=C(COC(=O)c2ccc(Cl)cc2[N+](=O)[O-])NC(=O)NC1C (centres undefined)	0	0	0	0	0	0
Cc1sc2ncnc(NCc3ccccc3)c2c1C	0	0	0	35	0	0
CCCCn1c(=NC(=O)c2ccco2)c(C(=O)OCC)cc2c(=O)n3cccc(C)c3nc21	0	0	0	0	0	0
O=C(Nc1ccc(-c2nc3ccccc3[nH]2)cc1)c1ccccc1NS(=O)(=O)c1ccc(F)cc1	0	0	53	0	0	0
Cc1ccc(C(=O)O)cc1NC(=S)NC(=O)c1ccc([N+](=O)[O-])c(C)c1	0	0	0	0	0	0
COc1ccc(NS(=O)(=O)c2cccc(C(=O)NCC(c3cccs3)N3CCOCC3)c2)cc1 (centres undefined)	0	0	0	0	0	0
O=C(CN(c1ccccc1)S(=O)(=O)c1ccc(F)cc1)NCc1cccs1	0	0	0	0	0	0
CCN1C(=O)[C@H]2[C@H]3CN=C(SCc4ccc(C)cc4)N3[C@@](CC)(C(=O)OC)[C@H]2C1=O	-	0	0	0	-	-
Cc1ccc(-n2[nH]c3c4c(ccc3c2=O)C(=O)c2ccccc2C4=O)cc1	0	0	0	0	0	0
CC(=O)c1ccc(OCC(=O)Nc2ccccc2N2CCCC2)cc1	0	0	0	0	0	0
COc1cccc(CN2CCC(n3nccc3NC(=O)CCCc3ccccc3)CC2)c1	0	0	0	0	0	0
Cc1ccc(-c2cccc(-c3cc(=O)oc4ccc(C(C)(C)C)cc34)c2)cc1	-	0	0	0	-	-
C[C@@H](O)C1NC(=O)[C@H](CCCCN)NC(=O)c2cc([N+](=O)[O-])cc(F)c2NCCCC[C@@H](C(N)=O)NC1=O (some centres undefined)	0	0	0	0	0	0
COc1ccc(CCNC(=O)c2cc3cccc(OC)c3oc2=O)cc1OC	0	0	0	0	0	0
COc1cccc(C(=O)/C=C/Nc2ccc(NC(C)=O)cc2)c1	0	0	0	0	0	0

Screening data deposited in PubChem BioAssay by The Scripps Research Institute Molecular Screening Center.
